Measured values gathered from unrelated publications.
Target: 5-hydroxytryptamine receptor 2A (HTR2A, Homo sapiens, UniProt P28223)
Effect on: ligand displacement

| Compound | technique | tested at | inhibition [%] |
| --- | --- | --- | --- |
| N#Cc1cc(Cn2c(N3CCCC3)nc3ccccc32)ccc1F | – | 10 µM | 5.32 |
| C#CCOCCOCCOc1ccc2c3c1C1CCCC1N3CCNC2 (racemic) | radioligand | 10 µM | ~70 |
| O=C(c1ccc(Cl)cc1)N(Cc1ccccc1)C1CCCCC1 | radioligand | 10 µM | 14.5 |
| CN1CCN(CCCOc2ccc(=O)n(-c3ccc(Cl)c(Cl)c3)n2)CC1 | – | 1 µM | 34.9 |
| CCN(CC)c1ccc(C2Nc3ccc(C(=O)c4ccccc4)cc3NC3=C2C(=O)CC(C)(C)C3)cc1 (stereo not shown) | radioligand | 10 µM | -10 |
| Oc1cccc(Nc2nc(-c3ccc(F)cc3F)cs2)c1 | radioligand | 10 µM | 67 |
| CCCNc1nc2ccccc2n1Cc1ccc(Cl)cc1 | – | 10 µM | 59.8 |
| COc1cc2c3c(c1OC)-c1cc4c(cc1CC3N(C)CC2c1ccccc1)OCO4 (stereo not shown) | radioligand | 10 µM | < 50 |
| COc1ccc(-n2nc(OCCCN3CCCCC3)ccc2=O)cc1 | – | 1 µM | 49.4 |
| O=C1N=C(N2CCCCN2)S/C1=C\c1ccc(F)cc1O | radioligand | 10 µM | 17 |
